Results as given in ChEMBL document CHEMBL1795269, “Novel (E)-5-styryl-2,2'-bithiophene derivatives as ligands for β-amyloid plaques” (Eur J Med Chem, 2011).
Values belong to the molecule of their own block, whether it stands above or below them. Calls of active or inactive are those of the source. The calls are words filed in the database; no cut-off is given here.

Tests used:
Mus musculus = species: Mus musculus; test: Binding affinity to amyloid beta in APP/PS1 transgenic C57 mouse brain at 1 uM after 10 mins by fluorescence assay; type: tissue-based
Method in brief: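 Paraffin-embedded brain sections (10 μm) from APP/PS1 C57 transgenic mouse, deparaffinized through xylene and graded ethanol, then PBS (0.2 M, pH 7.4) 30 min. Sections incubated 10 min with compound (1 μM in 20% ethanol), washed with 50% ethanol and PBS. Confocal fluorescence read at excitation 405 nm, 505 nm long-pass. Plaques confirmed with thioflavin-S (1 μM) on adjacent sections.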

[1] = Displacement of [125I]-TZDM from amyloid beta 1 to 42 after 2 hrs by gamma counting
Method in brief: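 Aβ1-42 aggregated at 0.25 mg/mL in pH 7.4 buffer (10 mM sodium phosphate, 1 mM EDTA), 37 °C for 42 h with shaking. Fibrils (28 nM final) mixed with [125I]TZDM and inhibitor (10^-5 to 10^-10 M in EtOH) in PBS (0.2 M, pH 7.4). Incubated 2 h at 37 °C; nonspecific binding taken with 100 nM TZDM. Bound and free separated by vacuum filtration through glass fibre filters, washed with cold PBS containing 10% ethanol, then counted; Ki reported.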

Spleen [2] = test: Biodistribution in Kunming mouse spleen at 1 uCi, iv after 2 mins by gamma counting; type: ADME, organism-based; details: in vivo
Method in brief: (§1)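 Female normal KunMing mice, about 20 g. [125I]-labelled tracer (1 μCi) in 100 μL saline injected into the tail vein. Mice killed at set times after injection; organs removed, weighed and counted in a gamma counter. %ID/g of wet tissue calculated against diluted aliquots of the injected dose.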

Kidney [3] = test: Biodistribution in Kunming mouse kidney at 1 uCi, iv after 15 mins by gamma counting; type: ADME, organism-based; details: in vivo, 0.25 h; method in brief: as §1
Lung [4] = test: Biodistribution in Kunming mouse lung at 1 uCi, iv after 30 mins by gamma counting; type: ADME, organism-based; details: in vivo, 0.5 h; method in brief: as §1
Stomach [5] = test: Biodistribution in Kunming mouse stomach assessed per organ at 1 uCi, iv after 60 mins by gamma counting; type: ADME, organism-based; details: in vivo, 1 h
Blood [6] = test: Biodistribution in Kunming mouse blood at 1 uCi, iv after 15 mins by gamma counting; type: ADME, organism-based; details: in vivo, 0.25 h; method in brief: as §1
Liver [7] = test: Biodistribution in Kunming mouse liver at 1 uCi, iv after 15 mins by gamma counting; type: ADME, organism-based; details: in vivo, 0.25 h; method in brief: as §1
Liver [8] = test: Biodistribution in Kunming mouse liver at 1 uCi, iv after 2 mins by gamma counting; type: ADME, organism-based; details: in vivo; method in brief: as §1
Spleen [9] = test: Biodistribution in Kunming mouse spleen at 1 uCi, iv after 120 mins by gamma counting; type: ADME, organism-based; details: in vivo, 2 h; method in brief: as §1
Muscle tissue [10] = test: Biodistribution in Kunming mouse muscle at 1 uCi, iv after 60 mins by gamma counting; type: ADME, organism-based; details: in vivo, 1 h; method in brief: as §1
Brain [11] = test: Biodistribution in Kunming mouse brain at 1 uCi, iv after 120 mins by gamma counting; type: ADME, organism-based; details: in vivo, 2 h; method in brief: as §1
Lung [12] = test: Biodistribution in Kunming mouse lung at 1 uCi, iv after 2 mins by gamma counting; type: ADME, organism-based; details: in vivo; method in brief: as §1
Muscle tissue [13] = test: Biodistribution in Kunming mouse muscle at 1 uCi, iv after 2 mins by gamma counting; type: ADME, organism-based; details: in vivo; method in brief: as §1
Muscle tissue [14] = test: Biodistribution in Kunming mouse muscle at 1 uCi, iv after 15 mins by gamma counting; type: ADME, organism-based; details: in vivo, 0.25 h; method in brief: as §1
[15] = Octanol-phosphate buffer partition coefficient, log D of the compound at pH 7.4; type: physicochemical
Method in brief: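 Radiotracer added to premixed n-octanol (3 g) and PBS (0.05 M, pH 7.4; 3 g), and partitioned between the two phases.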

Kidney [16] = test: Biodistribution in Kunming mouse kidney at 1 uCi, iv after 120 mins by gamma counting; type: ADME, organism-based; details: in vivo, 2 h; method in brief: as §1
Liver [17] = test: Biodistribution in Kunming mouse liver at 1 uCi, iv after 60 mins by gamma counting; type: ADME, organism-based; details: in vivo, 1 h; method in brief: as §1
Brain [18] = test: Biodistribution in Kunming mouse brain at 1 uCi, iv after 15 mins by gamma counting; type: ADME, organism-based; details: in vivo, 0.25 h; method in brief: as §1
Heart [19] = test: Biodistribution in Kunming mouse heart at 1 uCi, iv after 30 mins by gamma counting; type: ADME, organism-based; details: in vivo, 0.5 h; method in brief: as §1
Liver [20] = test: Biodistribution in Kunming mouse liver at 1 uCi, iv after 30 mins by gamma counting; type: ADME, organism-based; details: in vivo, 0.5 h; method in brief: as §1
Heart [21] = test: Biodistribution in Kunming mouse heart at 1 uCi, iv after 2 mins by gamma counting; type: ADME, organism-based; details: in vivo; method in brief: as §1
Spleen [22] = test: Biodistribution in Kunming mouse spleen at 1 uCi, iv after 30 mins by gamma counting; type: ADME, organism-based; details: in vivo, 0.5 h; method in brief: as §1
Blood [23] = test: Biodistribution in Kunming mouse blood at 1 uCi, iv after 30 mins by gamma counting; type: ADME, organism-based; details: in vivo, 0.5 h; method in brief: as §1
Blood [24] = test: Biodistribution in Kunming mouse blood at 1 uCi, iv after 2 mins by gamma counting; type: ADME, organism-based; details: in vivo; method in brief: as §1
Stomach [25] = test: Biodistribution in Kunming mouse stomach assessed per organ at 1 uCi, iv after 120 mins by gamma counting; type: ADME, organism-based; details: in vivo, 2 h; method in brief: as §1
Heart [26] = test: Biodistribution in Kunming mouse heart at 1 uCi, iv after 120 mins by gamma counting; type: ADME, organism-based; details: in vivo, 2 h; method in brief: as §1
Brain [27] = test: Biodistribution in Kunming mouse brain at 1 uCi, iv after 60 mins by gamma counting; type: ADME, organism-based; details: in vivo, 1 h; method in brief: as §1
Blood [28] = test: Biodistribution in Kunming mouse blood at 1 uCi, iv after 120 mins by gamma counting; type: ADME, organism-based; details: in vivo, 2 h; method in brief: as §1
Spleen [29] = test: Biodistribution in Kunming mouse spleen at 1 uCi, iv after 15 mins by gamma counting; type: ADME, organism-based; details: in vivo, 0.25 h; method in brief: as §1
Lung [30] = test: Biodistribution in Kunming mouse lung at 1 uCi, iv after 15 mins by gamma counting; type: ADME, organism-based; details: in vivo, 0.25 h; method in brief: as §1
Stomach [31] = test: Biodistribution in Kunming mouse stomach assessed per organ at 1 uCi, iv after 15 mins by gamma counting; type: ADME, organism-based; details: in vivo, 0.25 h; method in brief: as §1
Stomach [32] = test: Biodistribution in Kunming mouse stomach assessed per organ at 1 uCi, iv after 30 mins by gamma counting; type: ADME, organism-based; details: in vivo, 0.5 h; method in brief: as §1
Stomach [33] = test: Biodistribution in Kunming mouse stomach assessed per organ at 1 uCi, iv after 2 mins by gamma counting; type: ADME, organism-based; details: in vivo; method in brief: as §1
Lung [34] = test: Biodistribution in Kunming mouse lung at 1 uCi, iv after 120 mins by gamma counting; type: ADME, organism-based; details: in vivo, 2 h; method in brief: as §1
Blood [35] = test: Biodistribution in Kunming mouse blood at 1 uCi, iv after 60 mins by gamma counting; type: ADME, organism-based; details: in vivo, 1 h; method in brief: as §1
Muscle tissue [36] = test: Biodistribution in Kunming mouse muscle at 1 uCi, iv after 30 mins by gamma counting; type: ADME, organism-based; details: in vivo, 0.5 h; method in brief: as §1
Kidney [37] = test: Biodistribution in Kunming mouse kidney at 1 uCi, iv after 2 mins by gamma counting; type: ADME, organism-based; details: in vivo; method in brief: as §1
Muscle tissue [38] = test: Biodistribution in Kunming mouse muscle at 1 uCi, iv after 120 mins by gamma counting; type: ADME, organism-based; details: in vivo, 2 h; method in brief: as §1
Lung [39] = test: Biodistribution in Kunming mouse lung at 1 uCi, iv after 60 mins by gamma counting; type: ADME, organism-based; details: in vivo, 1 h; method in brief: as §1
Heart [40] = test: Biodistribution in Kunming mouse heart at 1 uCi, iv after 15 mins by gamma counting; type: ADME, organism-based; details: in vivo, 0.25 h; method in brief: as §1
Heart [41] = test: Biodistribution in Kunming mouse heart at 1 uCi, iv after 60 mins by gamma counting; type: ADME, organism-based; details: in vivo, 1 h; method in brief: as §1
Kidney [42] = test: Biodistribution in Kunming mouse kidney at 1 uCi, iv after 60 mins by gamma counting; type: ADME, organism-based; details: in vivo, 1 h; method in brief: as §1
Kidney [43] = test: Biodistribution in Kunming mouse kidney at 1 uCi, iv after 30 mins by gamma counting; type: ADME, organism-based; details: in vivo, 0.5 h; method in brief: as §1
Liver [44] = test: Biodistribution in Kunming mouse liver at 1 uCi, iv after 120 mins by gamma counting; type: ADME, organism-based; details: in vivo, 2 h; method in brief: as §1
Brain [45] = test: Biodistribution in Kunming mouse brain at 1 uCi, iv after 30 mins by gamma counting; type: ADME, organism-based; details: in vivo, 0.5 h; method in brief: as §1
Brain [46] = test: Biodistribution in Kunming mouse brain at 1 uCi, iv after 2 mins by gamma counting; type: ADME, organism-based; details: in vivo; method in brief: as §1
Spleen [47] = test: Biodistribution in Kunming mouse spleen at 1 uCi, iv after 60 mins by gamma counting; type: ADME, organism-based; details: in vivo, 1 h; method in brief: as §1

- Activity (Mus musculus): Active
- Ki [1]: 0.36 nM
- inhibition [1]: Dose-dependent effect
Structure (SMILES): CN(C)c1ccc(/C=C/c2ccc(-c3ccc(Br)s3)s2)cc1

- Drug uptake (Spleen [2]): 9.14 % ID/g
- Drug uptake (Kidney [3]): 6.61 % ID/g
- Drug uptake (Lung [4]): 12.95 % ID/g
- Drug uptake (Stomach [5]): 8.9 %ID
- Drug uptake (Blood [6]): 7.99 % ID/g
- Drug uptake (Liver [7]): 46.86 % ID/g
- Drug uptake (Liver [8]): 45.73 % ID/g
- Drug uptake (Spleen [9]): 7.21 % ID/g
- Drug uptake (Muscle tissue [10]): 3.95 % ID/g
- Drug uptake (Brain [11]): 0.59 % ID/g
- Drug uptake (Lung [12]): 26.17 % ID/g
- Drug uptake (Muscle tissue [13]): 1.61 % ID/g
- Drug uptake (Muscle tissue [14]): 2.23 % ID/g
- logD [15]: 3.07
- Drug uptake (Kidney [16]): 6.33 % ID/g
- Drug uptake (Liver [17]): 15.74 % ID/g
- Drug uptake (Brain [18]): 0.44 % ID/g
- Drug uptake (Heart [19]): 5.55 % ID/g
- Drug uptake (Liver [20]): 26.91 % ID/g
- Drug uptake (Heart [21]): 5.08 % ID/g
- Drug uptake (Spleen [22]): 9.4 % ID/g
- Drug uptake (Blood [23]): 6.18 % ID/g
- Drug uptake (Blood [24]): 11.21 % ID/g
- Drug uptake (Stomach [25]): 20.22 %ID
- Drug uptake (Heart [26]): 4.18 % ID/g
- Drug uptake (Brain [27]): 0.5 % ID/g
- Drug uptake (Blood [28]): 6.85 % ID/g
- Drug uptake (Spleen [29]): 11.2 % ID/g
- Drug uptake (Lung [30]): 16.37 % ID/g
- Drug uptake (Stomach [31]): 2.6 %ID
- Drug uptake (Stomach [32]): 5.11 %ID
- Drug uptake (Stomach [33]): 0.39 %ID
- Drug uptake (Lung [34]): 7.08 % ID/g
- Drug uptake (Blood [35]): 6.7 % ID/g
- Drug uptake (Muscle tissue [36]): 2.12 % ID/g
- Drug uptake (Kidney [37]): 4.82 % ID/g
- Drug uptake (Muscle tissue [38]): 2.83 % ID/g
- Drug uptake (Lung [39]): 10.45 % ID/g
- Drug uptake (Heart [40]): 6.25 % ID/g
- Drug uptake (Heart [41]): 5.33 % ID/g
- Drug uptake (Kidney [42]): 6.42 % ID/g
- Drug uptake (Kidney [43]): 5.92 % ID/g
- Drug uptake (Liver [44]): 11 % ID/g
- Drug uptake (Brain [45]): 0.39 % ID/g
- Drug uptake (Brain [46]): 0.5 % ID/g
- Drug uptake (Spleen [47]): 6.38 % ID/g
Structure (SMILES): COc1ccc(/C=C/c2ccc(-c3ccc([125I])s3)s2)cc1

- Activity (Mus musculus): Active
- Ki [1]: 0.73 nM
- inhibition [1]: Dose-dependent effect
Structure (SMILES): CN(C)c1ccc(/C=C/c2ccc(-c3cccs3)s2)cc1

- Activity (Mus musculus): Active
- Ki [1]: 0.73 nM
- inhibition [1]: Dose-dependent effect
Structure (SMILES): CC(C)(C)c1ccc(/C=C/c2ccc(-c3cccs3)s2)cc1

- Ki [1]: 1.02 nM
- inhibition [1]: Dose-dependent effect
Structure (SMILES): Clc1ccc(/C=C/c2ccc(-c3ccc(Br)s3)s2)cc1

- Ki [1]: 1.32 nM
- inhibition [1]: Dose-dependent effect
Structure (SMILES): Brc1ccc(-c2ccc(/C=C/c3ccccc3)s2)s1

- Ki [1]: 0.19 nM
- inhibition [1]: Dose-dependent effect
Structure (SMILES): Brc1ccc(/C=C/c2ccc(-c3ccc(I)s3)s2)cc1

- Ki [1]: 3.6 nM
- inhibition [1]: Dose-dependent effect
Structure (SMILES): Oc1ccc(/C=C/c2ccc(-c3ccc(Br)s3)s2)cc1
